The list is not random: actives were taken first. Their share in the collection is about 1.6%.
NR1D1 modulator – modulators of Rev-erb alpha DNA binding, primary screen, biochemical, FITC-DNA, fluorescence polarization, uHTS. activity, % at 10 µM. Nuclear receptor subfamily 1 group D member 1 (Homo sapiens), P20393. Rev-erbα–FITC-DNA binding, 90 min. AID 1259318, 2017. 0.79% of 370,000 active;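 active = activity above about 14%, limit read from the data; passing the limit was not always enough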
Target sequence (P20393 whole entry, looked up): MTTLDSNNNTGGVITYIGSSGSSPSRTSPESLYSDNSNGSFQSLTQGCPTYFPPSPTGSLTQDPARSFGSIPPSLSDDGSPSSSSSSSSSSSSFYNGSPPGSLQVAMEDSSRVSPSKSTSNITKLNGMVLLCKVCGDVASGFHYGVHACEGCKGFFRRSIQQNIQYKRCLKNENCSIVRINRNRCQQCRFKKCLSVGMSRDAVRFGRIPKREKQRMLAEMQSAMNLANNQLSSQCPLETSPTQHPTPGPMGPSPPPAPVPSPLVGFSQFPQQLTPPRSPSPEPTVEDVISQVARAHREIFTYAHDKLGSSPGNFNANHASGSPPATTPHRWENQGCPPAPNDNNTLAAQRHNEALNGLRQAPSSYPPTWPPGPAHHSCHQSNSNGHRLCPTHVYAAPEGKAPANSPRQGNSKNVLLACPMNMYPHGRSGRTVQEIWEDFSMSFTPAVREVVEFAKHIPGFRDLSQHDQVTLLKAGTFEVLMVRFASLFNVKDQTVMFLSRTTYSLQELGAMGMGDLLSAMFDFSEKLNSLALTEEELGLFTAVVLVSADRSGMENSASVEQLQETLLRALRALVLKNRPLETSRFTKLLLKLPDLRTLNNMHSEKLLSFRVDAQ
NR2E3 ag-1 – inhibitors of NR2E3-RetCOR corepressor binding, primary screen, NR2E3 agonist project, biochemical, TR-FRET, GST-NR2E3, biotin-RetCOR | Photoreceptor-specific nuclear receptor (Homo sapiens), Q9Y5X4 | 1536-well | inhibition of corepressor binding, % at 4.78 µM | 0.12% of 320,000 active | AID 2300, 2010;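 active = percent inhibition above the cutoff of mean plus 3 SD of all tested compounds, set per screening campaign, cut at about 20% in these data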
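Material: NR2E3–RetCOR corepressor complex | Quantity: 1.35 nM GST-tagged NR2E3 final | Schedule: 5 h at 4 °C | Replication: Singlicate compound wells | Reagent: RetCOR corepressor, biotinylated, 7 nM | Controls: Biotin wells as high control, 0.6% DMSO wells as low control | Signal: TR-FRET, Eu(K)-anti-GST donor, streptavidin-D2 acceptor, ex 340, em 617/671 nm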
PKA-R2B act – activators of PKA-R2B holoenzyme, primary screen, biochemical, fluorescence polarization, Cy5-IP20, human; cAMP-dependent protein kinase catalytic subunit beta (Homo sapiens) + cAMP-dependent …; PKA-R2B holoenzyme dissociation; R2B truncated from residue 108, S112A mutant; 0% DMSO only, 100% 113 µM cGMP; activation, % at 11.4 µM; 0.079% of 340,000 active;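 active = activation above a cutoff set at the mean over all compounds plus 3 SD, cut at about 18% in these data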;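 note: higher means more holoenzyme dissociation and a rise in polarization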
PKA-R1A activ – activators of PKA-R1A holoenzyme, primary screen, biochemical, fluorescence polarization, Cy5-IP20, bovine R1A, mouse PKAc. cAMP-dependent protein kinase type I-alpha regulatory subunit (Bos taurus) + …. PKA-R1A dissociation; scaled: DMSO 0%, 113 µM cGMP 100%. activation, % at 11.4 µM. 0.083% of 340,000 active;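 active = percent activation above the mean of all tested compounds plus 3 SD, cut at about 19% in these data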;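 note: higher means more PKAc released from R1A so a rise in polarization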
NR2E3 ag-2 – NR2E3 agonists in two-hybrid cells, primary screen, cell-based, luminescence, CHO-S, Gal4-NCOR/VP16-NR2E3; 0.35% of 360,000 active; AID 602229, 2012; inhibition of corepressor binding, % at 3.98 µM; luciferase;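 active = inhibition above the mean of all tested compounds plus 3 SD, cut at about 70% in these data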;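 note: higher means lower luciferase signal from less NR2E3 corepressor binding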
PG9 binder – binders of HIV-1 gp120 antibody PG9, primary screen, biochemical, TR-FRET; HIV-1 gp120 / PG9 antibody interaction; TR-FRET gp120-PG9 antibody binding; inhibition, % at 6.7 µM; 0.43% of 360,000 active; AID 624416, 2012; in the data active = inhibition above about 8.5%
NR2E3 ag conf – NR2E3 agonist confirmation in cells, cell-based, luminescence, CHO-S two-hybrid; shares compounds with NR2E3 ag-2; CHO-S mammalian two-hybrid NR2E3-NCOR, luciferase luminescence; inhibition, % at 3.98 µM; 51% of 2,300 active; AID 624378, 2012;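 active = average inhibition above a cutoff equal to the mean inhibition of all tested compounds plus one SD, cut at about 70% in these data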
VP16 counter – GAL4-VP16 reporter modulators, confirmation, counter-screen for NR2E3 agonist project, cell-based, luminescence, CHO-S, high throughput; inhibition, % at 3.98 µM; CHO-S GAL4-VP16 luciferase reporter; shares compounds with NR2E3 ag-2; 29% of 2,300 active; AID 624379, 2012;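 active = mean inhibition above a cutoff equal to the average over all tested compounds plus one standard deviation, cut at about 70% in these data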;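 note: luciferase from a UAS reporter driven by GAL4-VP16 transactivation; higher means less reporter light so more repression of VP16 activity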
Large screens that a line does not name were inactive (follow-up assays come after a bar, where shown).

COC(=O)c1cc(Br)c(=O)n(CCc2ccccc2)c1	none
COC(=O)[C@]1(C#N)CC(=O)N(C)[C@@H]1c1ccccc1	none (no result: NR2E3 ag-1, PKA-R2B act, PKA-R1A activ, NR2E3 ag-2, PG9 binder)
CCc1cc(OCCCSc2nc(C)cc(=O)[nH]2)ccc1Cl	none | NR2E3 ag conf 76 | VP16 counter inactive
Brc1ccc(-c2nnc3sc(CN4CCc5ccccc5C4)cn23)cc1	none (no result: NR2E3 ag-1)
Cc1nnc(SCc2nnc(-c3cccs3)o2)n1Cc1ccccc1	none
CCn1c2ccccc2c2cc(NC(=O)COC(=O)c3cc(F)ccc3C)ccc21	none (no result: NR2E3 ag-1, PKA-R2B act, PKA-R1A activ, NR2E3 ag-2, PG9 binder)
O=C(c1ccccc1Cl)N1CCC(Oc2cccnc2)CC1	none (no result: NR2E3 ag-1, PKA-R2B act, PKA-R1A activ, NR2E3 ag-2, PG9 binder)
COc1ccc(C)cc1NS(=O)(=O)c1ccc(-c2cnc(C3CC3)o2)cc1	NR2E3 ag-2 103.1 | NR2E3 ag conf inactive | VP16 counter inactive
CCc1c(C)nc2nc(SCc3ccccc3Cl)[nH]n2c1=O	none | NR2E3 ag conf 84 | VP16 counter inactive
COCCCN1C(=O)[C@H](CC(=O)N2CCN(C(=O)C3CC3)CC2)[C@]2(C(=O)OC)CCCCC=C12	none (no result: NR2E3 ag-1, PKA-R2B act, PKA-R1A activ, NR2E3 ag-2, PG9 binder)
O=c1cc(C(F)(F)F)[nH]c2ccc(OC(F)(F)F)cc12	NR2E3 ag-2 79 (no result: PKA-R2B act, PKA-R1A activ) | NR2E3 ag conf 100 | VP16 counter 73
O=C(c1cc(COc2cccc(C(F)(F)F)c2)on1)N1CCC(Oc2cccnc2)CC1	NR2E3 ag-2 78 | NR2E3 ag conf 92 | VP16 counter 75
Cc1c(/C(O)=C2/C(=O)C(=O)N(CCN3CCOCC3)C2c2ccccn2)cnn1-c1ccccc1 (configuration not stated)	NR2E3 ag-2 84 (no result: PKA-R2B act, PKA-R1A activ) | NR2E3 ag conf inactive | VP16 counter inactive
COC(=O)[C@H](C(C)C)N(CCc1cn(CC2CCCCC2)nn1)S(=O)(=O)c1ccccc1Br	none (no result: NR2E3 ag-1, PKA-R2B act, PKA-R1A activ, NR2E3 ag-2, PG9 binder)
COc1ccc(-c2cc(-c3nnc(SCC(=O)Nc4ccccc4-c4ccccc4)n3N)[nH]n2)cc1	none (no result: NR2E3 ag-1, PKA-R2B act, PKA-R1A activ, NR2E3 ag-2, PG9 binder)
COC(=O)[C@]12C[C@H](CC(=O)NCc3ccc(C)o3)C(=O)N(CCC3=CCCCC3)C1=C[C@H](C(C)C)O[C@@H]2C1CC1	none (no result: NR2E3 ag-1, PKA-R2B act, PKA-R1A activ, NR2E3 ag-2, PG9 binder)
O=C(CN1C(=O)C2(OCCCO2)c2ccccc21)NCc1ccccc1Cl	none (no result: NR2E3 ag-1, PKA-R2B act, PKA-R1A activ, NR2E3 ag-2, PG9 binder)
O=C(CSc1nnc(-c2cccnc2)n1-c1ccc(Cl)cc1)c1ccc(F)cc1	none (no result: NR2E3 ag-1, PKA-R2B act, PKA-R1A activ, NR2E3 ag-2, PG9 binder)
CC(C)c1ccc(NC(=O)OC2CCC23CCC(c2ccccc2)CC3)cc1 (configuration not stated)	none (no result: NR2E3 ag-1, PKA-R2B act, PKA-R1A activ, NR2E3 ag-2, PG9 binder)
Clc1ccc(CN2CCN(N=Cc3ccncc3)CC2)cc1	none (no result: NR2E3 ag-1, PKA-R2B act, PKA-R1A activ, NR2E3 ag-2, PG9 binder)
CCOC(=O)c1sc(NC(=O)CN2C(=O)NC3(CC(C)CC(C)(C)C3)C2=O)c(C(=O)OCC)c1C (configuration not stated)	none
NC(=O)C1CCN(c2nc(-c3ccc4c(c3)OCCCO4)cs2)CC1	none (no result: NR2E3 ag-1, PKA-R2B act, PKA-R1A activ, NR2E3 ag-2, PG9 binder)
CC1CCCCN1S(=O)(=O)c1ccc(N(C(=O)c2cnccn2)C(C(=O)NC2CCCCC2)c2cccs2)cc1 (configuration not stated)	none | NR2E3 ag conf inactive | VP16 counter inactive
O=C(OC1C(OC(=O)c2cccnc2)C(OC(=O)c2cccnc2)C(OC(=O)c2cccnc2)C(OC(=O)c2cccnc2)C1OC(=O)c1cccnc1)c1cccnc1 (configuration not stated)	none (no result: NR2E3 ag-1, PKA-R2B act, PKA-R1A activ, NR2E3 ag-2, PG9 binder)
CCCOC(=O)c1ccc(OCC(O)Cn2c(C)nc3ccccc32)cc1 (configuration not stated)	none (no result: NR2E3 ag-1) | NR2E3 ag conf inactive | VP16 counter inactive
CCOC(=O)N=Nc1c2ccccc2c2nc3no[nH]c3nc12	NR2E3 ag-2 89 (no result: NR2E3 ag-1, PKA-R2B act, PKA-R1A activ) | NR2E3 ag conf 99 | VP16 counter 100
O=C(NCc1cccnc1)/C(=C\c1ccc(-c2ccc(Br)cc2)o1)S(=O)(=O)c1ccccc1	NR2E3 ag-2 93 | NR2E3 ag conf inactive | VP16 counter inactive
CCOc1ccccc1CNS(=O)(=O)c1ccc(-c2cnc(C3CC3)o2)cc1	NR2E3 ag-2 84.9 | NR2E3 ag conf inactive | VP16 counter inactive
CCCCn1c(SCC(=O)c2ccc(OC)c(OC)c2)nc2cc(S(N)(=O)=O)ccc21	none
COc1ccccc1NC(=S)NNC(=O)c1ccc(Cl)cc1Cl	none | NR2E3 ag conf inactive | VP16 counter inactive
COc1ccc(C(=O)C[n+]2ccc3c(c2)nc(Cc2ccccc2)n3C)cc1	none (no result: NR2E3 ag-1, PKA-R2B act, PKA-R1A activ, NR2E3 ag-2, PG9 binder)
Oc1ccc2ccccc2c1	none (no result: NR2E3 ag-1, PKA-R2B act, PKA-R1A activ, NR2E3 ag-2, PG9 binder)
CCOC(=O)c1c(C)n(CC)c2c1cc(O)c1ccccc12	none
O=C(O)c1ccc(S(=O)(=O)/N=C2\C=C(Nc3ccccc3F)C(=O)c3ccccc32)cc1	NR2E3 ag-2 104 | NR2E3 ag conf 100 | VP16 counter inactive
CC(C)C[C@@H]1COc2cc(Br)ccc2S(=O)(=O)N1Cc1cn(Cc2ccco2)nn1	none (no result: NR2E3 ag-1, PKA-R2B act, PKA-R1A activ, NR2E3 ag-2, PG9 binder)
C=CCN1C(=O)[C@@H](CC(=O)NCc2ccc(C)o2)[C@]2(C(=O)OCC)CCCCC/C=C/12	none (no result: NR2E3 ag-1, PKA-R2B act, PKA-R1A activ, NR2E3 ag-2, PG9 binder)
Cc1cc(NC(=O)Cn2nc(-c3cccs3)ccc2=O)cc(C)c1Br	none
CCOC(=O)NC(=O)CSc1cc(C)c2cc(C)cc(C)c2n1	none
O=C(Nc1ccncc1)Nc1cccc(C(F)(F)F)c1	none
Cc1onc(-c2c(F)cccc2Cl)c1C(=O)Nc1nccs1	none
CCOC(=O)/C(=C/C=C1\Sc2ccccc2N1CC)C(C)=O	none (no result: NR1D1 modulator, PG9 binder)
CCc1cc(C(=O)NC2CCCN(Cc3ccccc3F)C2)n(C)n1 (configuration not stated)	none | NR2E3 ag conf inactive | VP16 counter inactive
